Data taken from ChEMBL document CHEMBL1177802, “Novel semicarbazones based 2,5-disubstituted-1,3,4-oxadiazoles: one more step towards establishing four binding site pharmacophoric model hypothesis for anticonvulsant activity” (Bioorg Med Chem Lett, 2010).
Active and inactive are the calls of the source.

What was measured:
Mus musculus [1] = assay: Anticonvulsant activity against subcutaneous pentylenetetrazole-induced seizures in Swiss albino mouse at 300 mg/kg, ip after 0.5 hrs; type: functional, organism-based; parameters: dose 300 mg/kg
In short: (§1)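 Mice; subcutaneous pentylenetetrazole seizure screen after ip dosing at 30, 100 and 300 mg/kg, read 0.5 and 4.0 h post-dose. Scored as the lowest dose protecting at least half of the animals. Absence of activity is judged at the 300 mg/kg maximum.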

Rattus norvegicus [2] = assay: Anticonvulsant activity against subcutaneous strychnine-induced seizures in ip dosed Wistar rat assessed as minimum effective dose after 4 hrs; type: functional; details: read-out: MED
In short: (§2)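 Rats; subcutaneous strychnine-induced seizure model with compounds given intraperitoneally at 30, 100 and 300 mg/kg. Activity is checked at 0.5 h and 4.0 h and recorded as the minimal dose active in at least half of the animals. Absence of activity is judged at the 300 mg/kg maximum.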

Mus musculus [3] = assay: Anticonvulsant activity against maximal electroshock-induced seizures in ip dosed Swiss albino mouse assessed as minimum effective dose after 0.5 hrs; type: functional; details: read-out: MED
In short: (§3)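 Mice; compounds given ip at 30, 100 and 300 mg/kg and tested in the maximal electroshock seizure model at 0.5 and 4.0 h after dosing. Read-out is the minimal dose giving protection in half or more of the animals. Absence of activity is judged at the 300 mg/kg maximum.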

Mus musculus [4] = assay: Anticonvulsant activity against maximal electroshock-induced seizures in Swiss albino mouse at 300 mg/kg, ip after 4 hrs; type: functional, organism-based; parameters: dose 300 mg/kg; in short: as §3
Mus musculus [5] = assay: Neurotoxicity in ip dosed Swiss albino mouse assessed as minimum dose required to cause toxicity after 4 hrs; type: organism-based; details: in vivo
In short: (§4)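 Acute neurotoxicity by rotorod test in mice given 30, 100 and 300 mg/kg ip, assessed 0.5 and 4.0 h after dosing. Reported as the minimal dose producing the effect in half or more of the animals. Absence of activity is judged at the 300 mg/kg maximum.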

Mus musculus [6] = assay: Anticonvulsant activity against subcutaneous pentylenetetrazole-induced seizures in Swiss albino mouse at 300 mg/kg, ip after 4 hrs; type: functional, organism-based; parameters: dose 300 mg/kg; in short: as §1
Mus musculus [7] = assay: Neurotoxicity in Swiss albino mouse at 300 mg/kg, ip after 0.5 hrs; type: toxicity, organism-based; parameters: dose 300 mg/kg, route intraperitoneal; details: in vivo; in short: as §4
Rattus norvegicus [8] = assay: Anticonvulsant activity against subcutaneous strychnine-induced seizures in Wistar rat at 300 mg/kg, ip after 0.5 hrs; type: functional, organism-based; parameters: dose 300 mg/kg; in short: as §2
Mus musculus [9] = assay: Anticonvulsant activity against maximal electroshock-induced seizures in ip dosed Swiss albino mouse assessed as minimum effective dose after 4 hrs; type: functional; details: read-out: MED; in short: as §3
Rattus norvegicus [10] = assay: Anticonvulsant activity against subcutaneous strychnine-induced seizures in Wistar rat at 300 mg/kg, ip after 4 hrs; type: functional, organism-based; parameters: dose 300 mg/kg; in short: as §2
Mus musculus [11] = assay: Neurotoxicity in Swiss albino mouse at 300 mg/kg, ip after 4 hrs; type: toxicity, organism-based; parameters: dose 300 mg/kg, route intraperitoneal; details: in vivo; in short: as §4
Mus musculus [12] = assay: Anticonvulsant activity against maximal electroshock-induced seizures in Swiss albino mouse at 300 mg/kg, ip after 0.5 hrs; type: functional, organism-based; parameters: dose 300 mg/kg; in short: as §3
Mus musculus [13] = assay: Neurotoxicity in ip dosed Swiss albino mouse assessed as minimum dose required to cause toxicity after 0.5 hrs; type: organism-based; details: in vivo; in short: as §4
Mus musculus [14] = assay: Anticonvulsant activity against subcutaneous pentylenetetrazole-induced seizures in ip dosed Swiss albino mouse assessed as minimum effective dose after 0.5 hrs; type: functional; details: read-out: MED; in short: as §1
Rattus norvegicus [15] = assay: Anticonvulsant activity against subcutaneous strychnine-induced seizures in ip dosed Wistar rat assessed as minimum effective dose after 0.5 hrs; type: functional; details: read-out: MED
In short: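 Rats given 30, 100 or 300 mg/kg ip and challenged with subcutaneous strychnine. Protection was read at 0.5 and 4.0 h after dosing. The value is the minimal dose that gave activity in half or more of the animals; no activity at 300 mg/kg was the highest-dose cut-off.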

Mus musculus [16] = assay: Anticonvulsant activity against subcutaneous pentylenetetrazole-induced seizures in ip dosed Swiss albino mouse assessed as minimum effective dose after 4 hrs; type: functional; details: read-out: MED; in short: as §1
Rattus norvegicus [17] = assay: Increase in GABA level in Wistar rat midbrain assessed per mg of tissue at 100 mg/kg, ip after 2 hrs; type: functional; details: route intraperitoneal
In short: (§5)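 Rats given 100 mg/kg ip and killed by decapitation 2 h later. Midbrain, medulla oblongata and cerebellum are placed separately in ice-cold 80% ethanol and processed for GABA, expressed per 100 mg tissue. Reference drug clobazam is given at 30 mg/kg ip. Values are mean ± SEM of six rats.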

Rattus norvegicus [18] = assay: Increase in GABA level in Wistar rat cerebellum assessed per mg of tissue at 100 mg/kg, ip after 2 hrs; type: functional; details: route intraperitoneal; in short: as §5
Rattus norvegicus [19] = assay: Neurotoxicity in Wistar rat at 30 mg/kg, po after 0.5 hrs; type: toxicity, organism-based; parameters: dose 30 mg/kg, route oral; details: in vivo
In short: (§6)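 Oral dosing in rats at 30 mg/kg, neurotoxicity (rotorod) scored at 0.25, 0.5, 1, 2 and 4 h post-administration. Counts are out of four rats per time point.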

Rattus norvegicus [20] = assay: Anticonvulsant activity against maximal electroshock-induced seizures in Wistar rat at 30 mg/kg, po after 1 hr; type: functional, organism-based; parameters: dose 30 mg/kg
In short: (§7)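 Rats dosed orally at 30 mg/kg; maximal electroshock protection scored at 0.25, 0.5, 1, 2 and 4 h. Result is given as the number of protected rats out of four.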

Rattus norvegicus [21] = assay: Neurotoxicity in Wistar rat at 30 mg/kg, po after 1 hr; type: toxicity, organism-based; parameters: dose 30 mg/kg, route oral; details: in vivo; in short: as §6
Rattus norvegicus [22] = assay: Increase in GABA level in Wistar rat medulla oblangata assessed per mg of tissue at 100 mg/kg, ip after 2 hrs; type: functional, Medulla oblongata; details: route intraperitoneal; in short: as §5
Rattus norvegicus [23] = assay: Neurotoxicity in Wistar rat at 30 mg/kg, po after 2 hrs; type: toxicity, organism-based; parameters: dose 30 mg/kg, route oral; details: in vivo; in short: as §6
Rattus norvegicus [24] = assay: Anticonvulsant activity against maximal electroshock-induced seizures in Wistar rat at 30 mg/kg, po after 0.25 hrs; type: functional, organism-based; parameters: dose 30 mg/kg; in short: as §7
Rattus norvegicus [25] = assay: Anticonvulsant activity against maximal electroshock-induced seizures in Wistar rat at 30 mg/kg, po after 0.5 hrs; type: functional, organism-based; parameters: dose 30 mg/kg; in short: as §7
Rattus norvegicus [26] = assay: Neurotoxicity in Wistar rat at 30 mg/kg, po after 0.25 hrs; type: toxicity, organism-based; parameters: dose 30 mg/kg, route oral; details: in vivo; in short: as §6

Row | Compound | MED (Mus musculus [1]) | minimal effective dose (Rattus norvegicus [2]) | minimal effective dose (Mus musculus [3]) | MED (Mus musculus [4]) | MED (Mus musculus [6]) | Activity (Mus musculus [7]) | MED (Rattus norvegicus [8]) | minimal effective dose (Mus musculus [9]) | MED (Rattus norvegicus [10]) | Activity (Mus musculus [11]) | MED (Mus musculus [12]) | minimal effective dose (Mus musculus [14]) | minimal effective dose (Mus musculus [16]) | other results
1 | O=C(N/N=C\c1ccc([N+](=O)[O-])cc1)Nc1nnc(COc2ccc3ccccc3c2)o1 | inactive | 300 mg/kg | 300 mg/kg | inactive | inactive | Non-toxic | inactive | – | – | – | – | – | – | Activity (Mus musculus [5]): 300 mg/kg
2 | Cc1ccc(/C=N\NC(=O)Nc2nnc(COc3ccc4ccccc4c3)o2)cc1 | inactive | – | – | – | inactive | Non-toxic | inactive | 300 mg/kg | inactive | Non-toxic | inactive | – | – | –
3 | COc1cc(/C=N\NC(=O)Nc2nnc(COc3ccc4ccccc4c3)o2)ccc1O | inactive | 300 mg/kg | – | inactive | inactive | – | inactive | – | – | Non-toxic | inactive | – | – | Activity (Mus musculus [13]): 300 mg/kg
4 | CCCC(CCC)C(=O)[O-].[Na+] [VALPROATE SODIUM] | – | – | 300 mg/kg | inactive | inactive | Non-toxic | – | – | inactive | Non-toxic | – | 300 mg/kg | – | minimal effective dose (Rattus norvegicus [15]): 300 mg/kg
5 | CCC1(C)CC(=O)NC1=O (configuration not stated) [ETHOSUXIMIDE] | – | – | – | inactive | – | Non-toxic | – | – | inactive | Non-toxic | inactive | 100 mg/kg | 300 mg/kg | minimal effective dose (Rattus norvegicus [15]): 300 mg/kg
6 | COc1ccc(/C=N\NC(=O)Nc2nnc(COc3ccc4ccccc4c3)o2)cc1 | inactive | – | – | inactive | – | Non-toxic | inactive | – | inactive | Non-toxic | inactive | – | 300 mg/kg | –
7 | O=C(N/N=C(/c1ccccc1)c1ccc(O)cc1)Nc1nnc(COc2ccc3ccccc3c2)o1 | inactive | 300 mg/kg | 100 mg/kg | – | – | Non-toxic | inactive | 300 mg/kg | – | Non-toxic | – | – | 300 mg/kg | Activity (Rattus norvegicus [17]): 62.25 µg; Activity (Rattus norvegicus [18]): 31.41 µg; Activity (Rattus norvegicus [19]): Non-toxic; Activity (Rattus norvegicus [20]): inactive; Activity (Rattus norvegicus [21]): Non-toxic; Activity (Rattus norvegicus [22]): 37.74 µg; Activity (Rattus norvegicus [23]): Non-toxic; Activity (Rattus norvegicus [24]): inactive; Activity (Rattus norvegicus [25]): inactive; Activity (Rattus norvegicus [26]): Non-toxic
8 | C/C(=N/NC(=O)Nc1nnc(COc2ccc3ccccc3c2)o1)c1ccc(C)cc1 | – | – | – | inactive | inactive | – | inactive | – | inactive | Non-toxic | inactive | 300 mg/kg | – | Activity (Mus musculus [13]): 300 mg/kg
9 | C/C(=N/NC(=O)Nc1nnc(COc2ccc3ccccc3c2)o1)c1ccc(N)cc1 | inactive | 300 mg/kg | – | – | – | Non-toxic | inactive | 300 mg/kg | – | Non-toxic | inactive | – | 300 mg/kg | –
